Data set [1] deals with T1, 5-hydroxytryptamine receptor 2C (Homo sapiens, UniProt P28335).
T1 sequence (P28335 whole entry): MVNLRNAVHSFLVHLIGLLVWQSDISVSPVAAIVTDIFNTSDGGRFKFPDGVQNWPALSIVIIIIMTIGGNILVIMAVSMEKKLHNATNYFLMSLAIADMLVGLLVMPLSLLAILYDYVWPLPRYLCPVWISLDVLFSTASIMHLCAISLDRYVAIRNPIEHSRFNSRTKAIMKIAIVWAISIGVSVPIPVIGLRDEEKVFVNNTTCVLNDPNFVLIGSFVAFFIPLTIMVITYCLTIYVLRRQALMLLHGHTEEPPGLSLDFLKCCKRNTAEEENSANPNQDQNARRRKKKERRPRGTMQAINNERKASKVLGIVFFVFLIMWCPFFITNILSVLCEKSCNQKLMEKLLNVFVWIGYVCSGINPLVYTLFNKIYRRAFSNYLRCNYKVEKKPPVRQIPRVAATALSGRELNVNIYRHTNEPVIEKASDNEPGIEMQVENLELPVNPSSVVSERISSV
The experiment in a line: Agonist activity at human recombinant 5HT2C receptor expressed in CHO K1 cells assessed as calcium mobilisation by FLIPR assay. The class given is functional, cell-based. The gist of the method: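 Recombinant CHO K1 cells expressing the human 5-HT2C receptor. Agonism was read as a fluorescent calcium mobilisation signal in a FLIPR assay. Values were reported as EC50 and Emax (%).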

A short description of data set [2]: Lipophilicity, log Dof the compound at pH 7.4. The class given is physicochemical. The following applies: buffer.
Data set [3] has as its target T2, 5-hydroxytryptamine receptor 2C (Homo sapiens) (UniProt P28335).
T2 sequence (whole entry): T1 sequence (P28335 whole entry)
The experiment in a line: Agonist activity at human recombinant 5HT2C receptor transfected in CHO K1 cells assessed as calcium mobilisation at 10 uM by FLIPR assay relative to serotonin. The class given is functional, cell-based. The gist of the method: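 Recombinant CHO K1 cells stably expressing the human 5-HT2C receptor; agonist-induced calcium mobilisation read as a fluorescence signal on FLIPR. Potency reported as EC50 and efficacy as Emax (%).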

The nature of data set [4]: Intrinsic clearance in human liver microsomes. It is filed as ADME, Microsome.
For data set [5], the target named is 5-hydroxytryptamine receptor 2B (Homo sapiens, UniProt P41595). Put plainly: Agonist activity at human recombinant 5HT2B receptor transfected in CHO K1 cells assessed as calcium mobilisation at 10 uM by FLIPR assay. It is filed as functional, cell-based. The gist of the method: (§1)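 Recombinant cell-based systems expressing the human 5-HT2A or 5-HT2B receptor. Agonist response was read as calcium mobilisation by FLIPR, with test compound at 10 μM. Results were reported as % agonism.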
5-hydroxytryptamine receptor 2B, sequence (P41595 whole entry): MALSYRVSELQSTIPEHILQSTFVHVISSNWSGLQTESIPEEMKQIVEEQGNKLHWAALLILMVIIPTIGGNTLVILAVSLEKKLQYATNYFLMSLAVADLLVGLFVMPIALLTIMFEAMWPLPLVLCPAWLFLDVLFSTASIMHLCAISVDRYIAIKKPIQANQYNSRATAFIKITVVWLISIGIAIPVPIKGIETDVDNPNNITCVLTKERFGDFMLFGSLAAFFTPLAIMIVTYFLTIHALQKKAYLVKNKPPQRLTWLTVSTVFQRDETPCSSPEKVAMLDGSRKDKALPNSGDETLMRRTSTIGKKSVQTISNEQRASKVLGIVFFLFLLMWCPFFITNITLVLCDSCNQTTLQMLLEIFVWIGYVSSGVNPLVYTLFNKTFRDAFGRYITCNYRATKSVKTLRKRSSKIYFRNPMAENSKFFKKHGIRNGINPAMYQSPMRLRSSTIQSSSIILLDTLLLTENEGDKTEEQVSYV
Background: A change in cytosolic calcium serves as a functional read-out for many receptors and channels.

For data set [6], the system named is MDR1 (human). The experiment in a line: Efflux ratio, permeability from basolateral to apical over apical to basolateral side in MDCK cells expressing human MDR1 gene. The class given is ADME, cell-based, Canis lupus familiaris. The following applies: dog.
Data set [7] addresses 5-hydroxytryptamine receptor 2A (Homo sapiens, UniProt P28223). Put plainly: Agonist activity at human recombinant 5HT2A receptor transfected in CHO K1 cells assessed as calcium mobilisation at 10 uM by FLIPR assay. It is filed as functional, cell-based. In outline:
as §1

For orientation: EC50 means the concentration needed to bring the measured effect to its halfway point. What is called logD is the decadic logarithm of the distribution of all forms, ionised or not, between an organic phase and buffer at a given pH. Read a high logD as higher lipophilicity. Broadly, the Emax is the maximal effect, on the per cent scale that the assay sets. Usually microsomal CLint stands for a measure of how fast metabolising enzymes remove a compound, apart from limits set by blood flow. For orientation: efflux ratio means the permeability from basolateral to apical divided by that in the opposite direction, in the common usage.

5-hydroxytryptamine receptor 2A, sequence (P28223 whole entry): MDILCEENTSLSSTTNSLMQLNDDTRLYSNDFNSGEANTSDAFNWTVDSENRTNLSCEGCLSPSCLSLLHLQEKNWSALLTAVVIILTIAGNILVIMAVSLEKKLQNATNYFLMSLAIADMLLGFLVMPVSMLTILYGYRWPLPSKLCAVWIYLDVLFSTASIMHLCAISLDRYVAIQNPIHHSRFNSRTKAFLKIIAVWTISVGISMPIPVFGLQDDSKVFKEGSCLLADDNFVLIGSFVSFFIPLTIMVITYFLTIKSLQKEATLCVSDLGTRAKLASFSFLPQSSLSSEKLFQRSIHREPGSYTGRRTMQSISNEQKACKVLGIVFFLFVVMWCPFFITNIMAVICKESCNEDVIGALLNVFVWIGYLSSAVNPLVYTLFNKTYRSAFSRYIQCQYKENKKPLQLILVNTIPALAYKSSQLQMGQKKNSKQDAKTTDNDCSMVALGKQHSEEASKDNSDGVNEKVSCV

As to `Cc1ccc(Cl)cc1OCc1nc(N2CCNCC2)cc(=O)n1C`, the concentration for a half-maximal effect (EC50) in data set [1] worked out at 160 nM. In data set [2], this molecule came in with a logD of 1.5. Also, the Emax in data set [3] stood at 84%. The molecule further showed a microsomal CLint in data set [4] of less than 7 µL/min/mg.
Turning to `Cn1c(CCc2cccc(Cl)c2)nc(N2CCNCC2)cc1=O`, the EC50 in data set [1] is 96 nM. For the same molecule, the results for the Activity in data set [5] and in data set [7] were less than 5% and 57%, respectively. The molecule also showed a logD in data set [2] of 1.2. Besides, the efflux ratio in data set [6] worked out at 4. In addition, the Emax in data set [3] came out at 59%. The molecule further yielded a microsomal CLint in data set [4] of less than 7 µL/min/mg.
Turning to `CCn1c(COc2cccc(C#N)c2)nc(N2CCNCC2)cc1=O`, the concentration giving a half-maximal response (EC50) in data set [1] worked out at 112 nM. Also, the logD in data set [2] was found to be 0.4. For the same molecule, the Emax in data set [3] is 77%. In data set [4], this molecule returned a microsomal CLint of less than 7 µL/min/mg.
For `Cn1c(COc2ccc(Cl)cc2)nc(N2CCNCC2)cc1=O`, the EC50 in data set [1] was greater than 10000 nM. In data set [2], this molecule yielded a logD of 0.8. The microsomal CLint in data set [4] was less than 7 µL/min/mg.
In the case of `Cn1c(COc2cccc(C(F)(F)F)c2)nc(N2CCNCC2)cc1=O`, in data set [1], the EC50 came to 487 nM. This molecule also came in with a logD in data set [2] of 1.3. Further, in data set [3], the Emax is 49%.
With `Cn1c(COc2cccc(C#N)c2)nc(N2CCNCC2)cc1=O`, the EC50 in data set [1] amounted to 319 nM. In data set [2], this molecule yielded a logD of 0.3. Also, in data set [3], the Emax was 63%. Further, in data set [4], the microsomal CLint was less than 7 µL/min/mg.
Take `CCn1c(CCc2ccccc2Cl)nc(N2CCNCC2)cc1=O`: the EC50 in data set [1] came to 21 nM. For the same molecule, the Activity is less than 5% in data set [5] and 16% in data set [7]. Moreover, the logD in data set [2] is 1.9. In addition, the efflux ratio in data set [6] amounted to 4.3. Also, the Emax in data set [3] was found to be 50%. The microsomal CLint in data set [4] is 30 µL/min/mg.
For `Cn1c(N2CCNCC2)nc(CCc2cccc(Cl)c2)cc1=O`, in data set [1], the EC50 is greater than 10000 nM. This molecule gave a log distribution coefficient (logD) in data set [2] of 1.3. The molecule further gave a microsomal CLint in data set [4] of less than 7 µL/min/mg.
As for `C[C@@H]1CNCCN1c1cc(=O)n(C)c(CCc2ccccc2C(F)(F)F)n1`, the EC50 in data set [1] turned out to be 64 nM. Also, the Activity turned out to be 6% in data set [5] and 45% in data set [7]. In data set [2], the logD stood at 1.8. Also, the Emax in data set [3] came out at 59%. Moreover, in data set [4], the microsomal CLint stood at 29 µL/min/mg.
For `Cn1c(COc2ccccc2C(F)(F)F)nc(N2CCNCC2)cc1=O`, the EC50 in data set [1] was determined as 30 nM. In addition, the logD in data set [2] was found to be 1.4. The maximum response (Emax) in data set [3] turned out to be 72%. The same molecule had a microsomal CLint in data set [4] of 14 µL/min/mg.
The corresponding values for `Cn1c(COc2ccccc2Cl)nc(N2CCNCC2)cc1=O` are 73 nM, 0.8, 61% and 11 µL/min/mg.
As for `C[C@@H]1CNCCN1c1cc(=O)n(C)c(CCc2ccccc2Cl)n1`, in data set [1], the EC50 is 21 nM. Further, the Activity is less than 5% in data set [5] and 27% in data set [7]. Besides, in data set [2], the logD is 1.6. In addition, in data set [6], the efflux ratio was 3.1. The Emax in data set [3] came out at 46%. This molecule also came in with a microsomal CLint in data set [4] of 24 µL/min/mg.
On to `Cc1ccccc1OCc1nc(N2CCNCC2)cc(=O)n1C`, for which, in data set [1], the EC50 was determined as 228 nM. For the same molecule, the logD in data set [2] was 0.8. In addition, the Emax in data set [3] was 60%. In addition, the microsomal CLint in data set [4] was less than 7 µL/min/mg.
On to `C[C@@H]1CNCCN1c1ccc(=O)n(CCOc2ccccc2C(F)(F)F)n1`, for which the EC50 in data set [1] was found to be 47 nM. In addition, the Activity was less than 10% in data set [5] and 50% in data set [7]. In data set [2], this molecule gave a logD of 1.4. For the same molecule, the efflux ratio in data set [6] was 3.4. Moreover, the Emax in data set [3] stood at 45%. Moreover, in data set [4], the microsomal CLint came to 15 µL/min/mg.
On to `Cc1cc(=O)n(CCCOc2ccccc2)c(N2CCNC[C@H]2C)n1`, for which, in data set [1], the EC50 stood at 163 nM. The molecule further came in with a logD in data set [2] of 0.9. Also, the Emax in data set [3] was found to be 84%. This molecule displayed a microsomal CLint in data set [4] of 16 µL/min/mg.
For `Cc1cc(=O)n(CCCOc2ccc(F)cc2)c(N2CCNCC2)n1`, in data set [1], the EC50 is greater than 10000 nM. Moreover, the logD in data set [2] came out at 0.7.
As to `Cn1c(COc2cc(F)ccc2Cl)nc(N2CCNCC2)cc1=O`, the EC50 in data set [1] came out at 361 nM. The molecule further gave a logD in data set [2] of 1. The Emax in data set [3] is 48%. Also, the microsomal CLint in data set [4] is less than 7 µL/min/mg.
The corresponding values for `Cn1c(COc2cccc(Cl)c2)nc(N2CCNCC2)cc1=O` are 493 nM, 1, 66% and less than 7 µL/min/mg.
`Cc1cc(=O)n(CCCc2ccccc2)c(N2CCNCC2)n1`: the EC50 in data set [1] was greater than 10000 nM.
For `Cc1cc(=O)n(CCCOc2ccc(Cl)cc2)c(N2CCNCC2)n1`, the EC50 in data set [1] was determined as 899 nM. Also, in data set [3], the Emax came out at 91%.
For `Cc1cc(=O)n(CCCOc2ccccc2F)c(N2CCNCC2)n1`, in data set [1], the EC50 is 77 nM. In addition, the results for the Activity in data set [5] and in data set [7] were 35% and 39%, respectively. This molecule yielded a logD in data set [2] of 0.45. Also, in data set [3], the Emax was 92%.
`C[C@@H]1CNCCN1c1cc(=O)n(C)c(CCc2cccc(Cl)c2)n1`: in data set [1], the EC50 was found to be 26 nM. The Activity in data set [5] worked out at 13%; in data set [7] it was 76%. The logD in data set [2] is 1.6. In addition, the efflux ratio in data set [6] came out at 3.7. The Emax in data set [3] worked out at 59%. In data set [4], this molecule yielded a microsomal CLint of less than 10 µL/min/mg.
For `Cc1cc(=O)n(CCCOc2ccccc2Cl)c(N2CCNCC2)n1`, in data set [1], the EC50 was determined as 56 nM. Besides, the results for the Activity in data set [5] and in data set [7] were 46% and 58%, respectively. In data set [2], this molecule returned a logD of 1. In addition, the Emax in data set [3] worked out at 83%. Moreover, the microsomal CLint in data set [4] came out at 27 µL/min/mg.
On to `Cc1cc(=O)n(CCCOc2ccccc2)c(N2CCNCC2)n1`, for which the half-maximal effective concentration (EC50) in data set [1] was found to be 1020 nM. In addition, the values for the Activity in data set [5] and in data set [7] were 57% and 44%, respectively. Moreover, the logD in data set [2] stood at 0.7. The efflux ratio in data set [6] came to 1.6. The Emax in data set [3] came to 77%. Besides, in data set [4], the microsomal CLint stood at 26 µL/min/mg.
Take `Cn1c(COc2ccc(C(F)(F)F)cc2)nc(N2CCNCC2)cc1=O`: in data set [1], the EC50 is greater than 10000 nM. The logD in data set [2] worked out at 1.1. In data set [4], this molecule showed a microsomal CLint of 8 µL/min/mg.
`Cc1cc(=O)n(CCCOc2cccc(F)c2)c(N2CCNCC2)n1`: the EC50 in data set [1] was greater than 10000 nM. Also, in data set [2], the pH-dependent lipophilicity (logD) was 0.8.
For the molecule `Cc1cc(=O)n(CCCOCc2ccccc2)c(N2CCNCC2)n1`, the EC50 in data set [1] was greater than 10000 nM.
As to `Cc1ccc(F)cc1OCc1nc(N2CCNCC2)cc(=O)n1C`, the EC50 in data set [1] was found to be 46 nM. In addition, the logD in data set [2] is 1. Moreover, the Emax in data set [3] was determined as 84%. The microsomal CLint in data set [4] was less than 7 µL/min/mg.
The corresponding values for `CCn1c(COc2cc(F)ccc2Cl)nc(N2CCNCC2)cc1=O` are 103 nM, 1.4, 46% and less than 7 µL/min/mg.
Consider `Cc1cc(=O)n(CCCOc2cccc(Cl)c2)c(N2CCNCC2)n1`, for which the EC50 in data set [1] worked out at 262 nM. The molecule further yielded a logD in data set [2] of 1.2. The Emax in data set [3] came out at 86%.
Take `Cc1ccccc1CCc1nc(N2CCNC[C@H]2C)cc(=O)n1C`: the EC50 in data set [1] was 26 nM. Further, the Activity in data set [5] was less than 5%; in data set [7], 50%. Further, in data set [2], the logD was 1.4. In addition, the efflux ratio in data set [6] was found to be 3.5. Besides, the Emax in data set [3] was 59%. Also, the microsomal CLint in data set [4] was 18 µL/min/mg.
For the molecule `C[C@@H]1CNCCN1c1cc(=O)n(C)c(CCc2ccccc2)n1`, the EC50 in data set [1] is 262 nM. In addition, the figures for the Activity in data set [5] and in data set [7] were less than 5% and 58%, respectively. The same molecule had a logD in data set [2] of 1. In addition, in data set [3], the Emax was 50%. Also, the microsomal CLint in data set [4] was less than 7 µL/min/mg.
